Assay [1] has as its system Mycobacterium kansasii. The assay can be described thus: Antimycobacterial activity against Mycobacterium kansasii My 235/80 after 7 days by micromethod. Format: functional. The settings on record: My 235/80, 168 h.
Assay [2] relates to Mycobacterium kansasii. In words: Antimycobacterial activity against Mycobacterium kansasii My 6509/96 clinical isolate after 7 days by micromethod. Format: functional. The following applies: My 6509/96, 168 h.
Assay [3] relates to Mycobacterium avium. The assay can be described thus: Antimycobacterial activity against Mycobacterium avium My 330/88 after 14 days by micromethod. It is filed as functional. The settings on record: My 330/88, 336 h.
The test system of assay [4] is Mycobacterium kansasii. In words: Antimycobacterial activity against Mycobacterium kansasii My 235/80 after 14 days by micromethod. It is filed as functional. The following applies: My 235/80, 336 h.
The subject of assay [5] is Mycobacterium tuberculosis. The assay can be described thus: Antimycobacterial activity against Mycobacterium tuberculosis My 331/88 after 14 days by micromethod. The following applies: My 331/88, 336 h. It is filed as functional. An outline of the steps: (§1)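 MIC by micromethod at 37 °C, read after 14 and 21 days. Inocula were M. tuberculosis My 331/88 at 10^-3 dilution and M. avium My 330/88 at 10^-5 dilution. Compounds added in DMSO across 1000, 500, 250, 125, 62.5, 32, 16, 8, 4, 2, 1 and 0.5; isoniazid standard in sterile water. MIC taken as the lowest concentration inhibiting growth.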

The test system of assay [6] is Mycobacterium tuberculosis. The assay can be described thus: Antimycobacterial activity against Mycobacterium tuberculosis My 331/88 after 21 days by micromethod. Format: functional. The following applies: My 331/88, 504 h. An outline of the steps:
as §1

In assay [7] the test system is Mycobacterium avium. In words: Antimycobacterial activity against Mycobacterium avium My 330/88 after 21 days by micromethod. Format: functional. The settings on record: My 330/88, 504 h.
Assay [8] can be described thus: Selectivity ratio of IC50 for human HepG2 cells to MIC for Mycobacterium tuberculosis My 331/88 after 14 days. Format: functional. An outline of the steps: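 HepG2 cells (passage 12) at 10,000 cells/well in MEM with 10% FBS, 1% glutamine and 1% nonessential amino acids, pre-incubated 24 h at 37 °C, 5% CO2. Compounds in DMSO at eight concentrations in quadruplicate for 24 h. MTS-type reagent added for 1.5 h, absorbance at 490 nm. IC50 from curve fit. SI = IC50 / 14-day MIC against M. tuberculosis 331/88.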

The test system of another assay is HepG2. In words: Cytotoxicity against human HepG2 cells after 24 hrs by CellTiter assay. It is filed as cell-based. The following applies: HepG2, 24 h. The procedure, abridged:
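Hep G2 cells (passage 12), 10,000 per well in MEM with 1% glutamine, 10% FBS and 1% nonessential amino acids, preincubated 24 h at 37 °C, 5% CO2. Compounds dissolved in DMSO, tested at eight concentrations in quadruplicate for 24 h at 37 °C. MTS-type reagent added for 1.5 h, absorbance read at 490 nm. IC50 = concentration reducing viability to 50% of control.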

In assay [9] the target is T1, Isocitrate lyase (Mycobacterium tuberculosis) (UniProt P9WKK7).
T1 sequence (whole entry): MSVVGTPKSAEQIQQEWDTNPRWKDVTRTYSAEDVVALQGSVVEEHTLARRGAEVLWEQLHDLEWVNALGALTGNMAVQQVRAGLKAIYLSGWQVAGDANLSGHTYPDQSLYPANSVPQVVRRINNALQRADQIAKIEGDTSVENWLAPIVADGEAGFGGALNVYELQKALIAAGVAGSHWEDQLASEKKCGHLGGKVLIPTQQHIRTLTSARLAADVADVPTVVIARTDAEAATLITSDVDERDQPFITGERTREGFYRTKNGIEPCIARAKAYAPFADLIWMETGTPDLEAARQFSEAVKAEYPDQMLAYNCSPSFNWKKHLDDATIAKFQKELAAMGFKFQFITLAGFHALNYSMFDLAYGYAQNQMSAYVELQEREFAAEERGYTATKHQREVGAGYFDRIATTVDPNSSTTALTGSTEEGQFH
In words: Inhibition of Mycobacterium tuberculosis H37Rv isocitrate lyase expressed in Escherichia coli BL21(DE3) using (+)-potassium Ds-threo-isocitrate as substrate assessed as glyoxylate phenyl hydrazone formation at 100 umol/L by spectrophotometry.

Assay [10] concerns Mycobacterium kansasii. In words: Antimycobacterial activity against Mycobacterium kansasii My 6509/96 clinical isolate after 21 days by micromethod. Format: functional. The settings on record: My 6509/96, 504 h.
Assay [11] relates to Mycobacterium kansasii. In words: Antimycobacterial activity against Mycobacterium kansasii My 235/80 after 21 days by micromethod. Format: functional. The settings on record: My 235/80, 504 h.
The test system of assay [12] is Mycobacterium kansasii. In words: Antimycobacterial activity against Mycobacterium kansasii My 6509/96 clinical isolate after 14 days by micromethod. Format: functional. The settings on record: My 6509/96, 336 h.

Converted amounts (≈) assume the structure as drawn.

For orientation: MIC means the smallest concentration in the dilution series that meets the test's criterion for growth inhibition. Low readings indicate inhibition by little substance, high ones a need for much substance. The term IC50 denotes the midpoint of a concentration-inhibition curve. The term inhibition denotes the relative decrease from the control value, in per cent. Turning to `COc1cc(Cl)ccc1C(=S)Nc1ccc(Br)cc1`, the MIC against Mycobacterium kansasii [1] came out at 32 µM (≈ 11.4 µg/mL); against Mycobacterium kansasii [2], 16 µM (≈ 5.71 µg/mL); with Mycobacterium avium [3], 16 µM (≈ 5.71 µg/mL); in the assay on Mycobacterium kansasii [4] it was 62.5 µM (≈ 22.3 µg/mL); in assay [5], 4 µM (≈ 1.43 µg/mL); in assay [6], 16 µM (≈ 5.71 µg/mL). Further, the MIC is 62.5 µM (≈ 22.3 µg/mL) against Mycobacterium avium [7], 62.5 µM (≈ 22.3 µg/mL) in the assay with Mycobacterium kansasii [10], 62.5 µM (≈ 22.3 µg/mL) in the assay with Mycobacterium kansasii [11] and 32 µM (≈ 11.4 µg/mL) against Mycobacterium kansasii [12]. Further, the Selectivity ratio in [8] was found to be 0.89. The molecule further displayed an IC50 with HepG2 of 3.55 µM. Moreover, in assay [9], the inhibition was found to be 27%.

On to `COc1cc(Cl)ccc1C(=S)Nc1cccc(Cl)c1`, for which the MIC in the assay with Mycobacterium kansasii [1] came out at 16 µM (≈ 5 µg/mL); against Mycobacterium kansasii [2], 16 µM (≈ 5 µg/mL); against Mycobacterium avium [3], 16 µM (≈ 5 µg/mL); in the assay with Mycobacterium kansasii [4] it was 32 µM (≈ 9.99 µg/mL); in assay [5], 4 µM (≈ 1.25 µg/mL); in assay [6], 16 µM (≈ 5 µg/mL). Further, the MIC against Mycobacterium avium [7] amounted to 16 µM (≈ 5 µg/mL); against Mycobacterium kansasii [10] it was 32 µM (≈ 9.99 µg/mL); in the assay with Mycobacterium kansasii [11], 32 µM (≈ 9.99 µg/mL); in the assay on Mycobacterium kansasii [12] it was 32 µM (≈ 9.99 µg/mL). Also, in [8], the Selectivity ratio is given as 2.92. The molecule further yielded an IC50 in the assay with HepG2 of 11.7 µM. The inhibition in assay [9] is 20%.

For `COc1cc(Cl)ccc1C(=S)Nc1cccc(C(F)(F)F)c1`, the MIC in the assay with Mycobacterium kansasii [1] came out at 16 µM (≈ 5.53 µg/mL); in the assay with Mycobacterium kansasii [2] it was 16 µM (≈ 5.53 µg/mL); in the assay on Mycobacterium avium [3], 32 µM (≈ 11.1 µg/mL); in the assay with Mycobacterium kansasii [4] it was 32 µM (≈ 11.1 µg/mL); in assay [5], 4 µM (≈ 1.38 µg/mL); in assay [6], 8 µM (≈ 2.77 µg/mL). Moreover, the MIC with Mycobacterium avium [7], with Mycobacterium kansasii [10], with Mycobacterium kansasii [11] and against Mycobacterium kansasii [12] was 32 µM (≈ 11.1 µg/mL) each time. Besides, the Selectivity ratio in assay [8] came out at 0.45. For the same molecule, the IC50 in the assay with HepG2 worked out at 1.81 µM. Further, the inhibition in assay [9] is 23%.
